# According to PubChem BioAssay AID493079 (The Scripps Research Institute Molecular Screening Center, 2011):
# Active and inactive are the calls of the source.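 How the source made its calls: active means IC50 of 10 µM or lower for blocking Epstein-Barr viral protein EBNA-1 from binding DNA; inactive means IC50 above 10 µM.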
# Molecular target: EBNA-1 DNA-binding domain (Epstein-Barr virus)
# Test: blockers of EBV EBNA-1 DNA binding, IC50 – biochemical, fluorescence polarization, dose response, assay provider data, late-stage follow-up (AID 493079)
# Conditions: recombinant EBNA1 DBD, Cy5-DNA fluorescence polarization
# In short: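 Assay system: EBNA-1 DBD (aa 448-610), E. coli-expressed; Probe or stimulus: Cy5-labelled DNA hairpin probe, 36-bp oligonucleotide; Measured by: Cy5 fluorescence polarization; Compound: dose-response series of powder compound samples.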
row,SMILES,IC50
1,Cc1ccc(C(=O)Nc2nc3ccc(Br)cc3s2)cc1C,> 148 µM (inactive)
2,CS(=O)(=O)c1ccc2nc(NC(=O)c3ccccc3F)sc2c1,> 148 µM (inactive)
3,COc1ccc(-n2nnnc2SCC(=O)c2cc(C)n(CC3CCCO3)c2C)cc1 (stereo not given),inactive
4,Cc1ccc(C(=O)Nc2nc3ccc(S(C)(=O)=O)cc3s2)cc1,> 148 µM (inactive)
5,Cc1ccc(-n2nnnc2SCC(=O)c2cc(C)n(CC3CCCO3)c2C)cc1 (stereo not given),5.47 µM
6,Cc1cc(C(=O)CSc2nnnn2C)c(C)n1CC1CCCO1 (stereo not given),> 148 µM (inactive)
7,Cc1cccc(-n2nnnc2SCC(=O)c2cc(C)n(CC3CCCO3)c2C)c1 (stereo not given),> 148 µM (inactive)
8,Cc1ccccc1-n1nnnc1SCC(=O)c1cc(C)n(CC2CCCO2)c1C (stereo not given),> 148 µM (inactive)
9,COc1ccc2sc(NC(=O)c3ccc(C)c(C)c3)nc2c1,> 148 µM (inactive)
10,Cc1cc(C(=O)CSc2nnnn2-c2ccc(Cl)cc2)c(C)n1CC1CCCO1 (stereo not given),> 148 µM (inactive)
11,Cc1cc(C(=O)CSc2nnnn2-c2cccc(F)c2)c(C)n1CC1CCCO1 (stereo not given),> 148 µM (inactive)
12,Cc1ccccc1C(=O)Nc1nc2ccc(S(C)(=O)=O)cc2s1,> 148 µM (inactive)
13,Cc1cc(C(=O)CSc2nnnn2C2CC2)c(C)n1CC1CCCO1 (stereo not given),inactive
14,Cc1cc(C(=O)CSc2nnnn2-c2ccccc2)c(C)n1C,inactive
15,CS(=O)(=O)c1ccc2nc(NC(=O)c3cccc(Cl)c3)sc2c1,> 148 µM (inactive)
16,COCCn1c(C)cc(C(=O)CSc2nnnn2-c2ccccc2)c1C,> 148 µM (inactive)
17,COc1ccccc1C(=O)Nc1nc2ccc(S(C)(=O)=O)cc2s1,> 148 µM (inactive)
18,Cc1ccc(C(=O)Nc2nc3cc(Br)ccc3s2)cc1C,> 148 µM (inactive)
19,CCn1c(C)cc(C(=O)CSc2nnnn2-c2ccccc2)c1C,> 148 µM (inactive)

# More lines, now with the values ahead:
row,IC50,SMILES
1,inactive,Cc1cccc(C(=O)Nc2nc3ccc(S(C)(=O)=O)cc3s2)c1
2,> 148 µM (inactive),CS(=O)(=O)c1ccc2nc(NC(=O)c3ccccc3Cl)sc2c1
3,> 148 µM (inactive),Cc1ccc(C(=O)Nc2nc3cc(F)ccc3s2)cc1C
4,> 148 µM (inactive),COc1ccc2nc(NC(=O)c3ccc(C)c(C)c3)sc2c1
5,> 148 µM (inactive),O=C(CSc1nnnn1-c1ccccc1)c1ccn(CC2CCCO2)c1 (stereo not given)
6,inactive,COc1ccc(C(=O)Nc2nc3ccc(S(C)(=O)=O)cc3s2)cc1
7,> 148 µM (inactive),CS(=O)(=O)c1ccc2nc(NC(=O)c3cccc(F)c3)sc2c1
8,inactive,COc1cccc(C(=O)Nc2nc3ccc(S(C)(=O)=O)cc3s2)c1
9,> 148 µM (inactive),Cc1cc(C(=O)CSc2nnnn2-c2ccccc2)c(C)n1Cc1cccs1
10,> 148 µM (inactive),COc1cccc2sc(NC(=O)c3ccc(C)c(C)c3)nc12
11,inactive,CS(=O)(=O)c1ccc2nc(NC(=O)c3ccc(Cl)cc3)sc2c1
